Reference: ChEMBL document CHEMBL1153293, “Discovery and optimization of piperidyl benzamide derivatives as a novel class of 11beta-HSD1 inhibitors” (Bioorg Med Chem Lett, 2009)

How the values were obtained:
[1] = Metabolic stability in human liver microsome assessed as compound remaining after 30 mins; format: ADME; details: liver microsomes, read-out: Stability
[2] = Metabolic stability in rat liver microsome assessed as compound remaining after 30 mins; format: ADME; details: liver microsomes, read-out: Stability
[3] = biological target: T1, Nuclear receptor subfamily 1 group I member 2 (Homo sapiens, UniProt O75469); experiment: Activity at human PXR receptor transfected in human HepG2 cells assessed as receptor activation at 2 uM by luciferase based reporter gene assay relative to rifampin; format: cell-based; details: hepg2, 2 µM
T1 sequence (O75469 whole entry): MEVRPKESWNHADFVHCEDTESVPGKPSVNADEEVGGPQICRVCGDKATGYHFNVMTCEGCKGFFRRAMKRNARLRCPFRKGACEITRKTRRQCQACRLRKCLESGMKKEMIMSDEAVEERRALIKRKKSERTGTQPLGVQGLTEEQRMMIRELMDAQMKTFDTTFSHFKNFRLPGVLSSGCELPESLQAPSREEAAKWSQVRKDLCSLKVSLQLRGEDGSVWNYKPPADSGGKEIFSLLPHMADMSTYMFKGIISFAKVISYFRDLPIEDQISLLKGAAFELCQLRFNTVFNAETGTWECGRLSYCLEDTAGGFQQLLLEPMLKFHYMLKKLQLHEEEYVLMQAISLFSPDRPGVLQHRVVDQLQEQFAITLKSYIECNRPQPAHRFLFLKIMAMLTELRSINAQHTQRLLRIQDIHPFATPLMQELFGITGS
Procedure, shortened: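 HepG2 cells transfected with human PXR cDNA and a luciferase reporter construct driven by the CYP3A4 gene. Cells were exposed to test article, and luciferase activity was read by chemiluminescence. Rifampin at 10 µM served as the positive control.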

HeLa = experiment: Cytotoxicity against human HeLa cells; format: functional, cell-based
[4] = Clearance in rat at 0.51 mg/kg, iv; format: ADME, organism-based; design: dose 0.51 mg/kg, route intravenous; details: in vivo
Procedure, shortened: (§1)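 Rats received each compound both iv (0.39, 0.50 or 0.51 mg/kg, depending on compound) and orally at 2.0 mg/kg. Plasma clearance was taken from the iv arm and oral bioavailability (%F) from the po dose.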

[5] = Oral bioavailability in rat at 2.0 mg/kg; format: ADME, organism-based; details: in vivo; procedure, shortened: as §1
[6] = Metabolic stability in human hepatocyte assessed as compound remaining after 90 mins; format: ADME, cell-based; details: hepatocytes, read-out: Stability
[7] = Metabolic stability in rat hepatocyte assessed as compound remaining after 90 mins; format: ADME, cell-based; details: hepatocytes, read-out: Stability
[8] = Fraction unbound in human plasma; format: ADME, cell-free
Procedure, shortened: (§2)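 Unbound fraction (fu) in plasma was measured with a 4 h ultracentrifugation protocol, with samples analyzed by mass spectrometry.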

[9] = Fraction unbound in rat plasma; format: ADME, cell-free; procedure, shortened: as §2
[10] = Clearance in rat at 0.50 mg/kg, iv; format: ADME, organism-based; design: dose 0.5 mg/kg, route intravenous; details: in vivo, 0.5 mg/kg; procedure, shortened: as §1
[11] = biological target: T2, 11-beta-hydroxysteroid dehydrogenase 1 (Homo sapiens, UniProt P28845); experiment: Inhibition of human recombinant 11beta-HSD1 expressed in baculovirus system by scintillation proximity assay
T2 sequence (P28845 whole entry): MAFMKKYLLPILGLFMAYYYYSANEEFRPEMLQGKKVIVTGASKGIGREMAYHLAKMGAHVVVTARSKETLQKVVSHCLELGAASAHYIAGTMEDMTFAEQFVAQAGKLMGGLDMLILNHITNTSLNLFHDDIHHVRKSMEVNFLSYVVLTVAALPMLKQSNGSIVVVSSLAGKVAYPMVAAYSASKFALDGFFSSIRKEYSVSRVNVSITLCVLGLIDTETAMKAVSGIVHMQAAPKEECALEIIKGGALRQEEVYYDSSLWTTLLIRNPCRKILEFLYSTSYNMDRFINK

[12] = biological target: T2, 11-beta-hydroxysteroid dehydrogenase 1; experiment: Inhibition of human recombinant 11beta-HSD1 expressed HEK293 cells by scintillation proximity assay; format: cell-based
[13] = biological target: T2, 11-beta-hydroxysteroid dehydrogenase 1; experiment: Inhibition of human recombinant 11beta-HSD1 expressed HEK293 cells by scintillation proximity assay in presence of human serum albumin; format: cell-based
[14] = Clearance in rat at 0.39 mg/kg, iv; format: ADME, organism-based; design: dose 0.39 mg/kg, route intravenous; details: in vivo; procedure, shortened: as §1

Row | Compound | remaining at 0.5 h [1] | remaining at 0.5 h [2] | Activity [3] | IC50 (HeLa) | also measured
1 | C[C@@](O)(c1ccc(C(=O)N(C2CC2)[C@H]2CC[C@H](CCC(N)=O)CC2)cc1)C(F)(F)F | > 90% | > 90% | 5% | > 10 µM | clearance [4]: 50 mL/min/kg; bioavailability [5]: 22%; remaining at 1.5 h [6]: 32%; remaining at 1.5 h [7]: < 5%
2 | C[C@](O)(c1ccc(C(=O)N(C2CC2)[C@H]2CC[C@H](c3cccnc3)CC2)cc1)C(F)(F)F |  |  |  | 2.5 µM | 
3 | C[C@](O)(c1ccc(C(=O)N(C2CC2)[C@H]2CC[C@H](CC3(C(N)=O)CC3)CC2)cc1)C(F)(F)F | > 90% | > 90% | 6.5% | 8 µM | remaining at 1.5 h [6]: > 90%; remaining at 1.5 h [7]: 73%; fraction unbound [8]: 0.12; fraction unbound [9]: 0.048
4 | C[C@](O)(c1ccc(C(=O)N(C2CC2)[C@H]2CC[C@@H](CCC#N)CC2)cc1)C(F)(F)F | 64% | < 5% | 56% | > 10 µM | IC50 [11]: 0.0028 µM; IC50 [12]: 0.01 µM; IC50 [13]: 0.13 µM
5 | CC(C)(C[C@H]1CC[C@H](N(C(=O)c2ccc([C@](C)(O)C(F)(F)F)cc2)C2CC2)CC1)C(N)=O | > 90% | > 90% | 4% | > 10 µM | bioavailability [5]: 32%; remaining at 1.5 h [6]: 84%; remaining at 1.5 h [7]: 10%; clearance [14]: 21.7 mL/min/kg
6 | CC(C)(C#N)C[C@H]1CC[C@H](N(C(=O)c2ccc([C@](C)(O)C(F)(F)F)cc2)C2CC2)CC1 | > 90% | 77% | 60% |  | 
7 | C[C@](O)(c1ccc(C(=O)N(C2CC2)[C@H]2CC[C@H](CCC#N)CC2)cc1)C(F)(F)F | > 90% |  | 30% | > 10 µM | 

Further lines, with some results ahead:

Row | remaining at 0.5 h [1] | remaining at 0.5 h [2] | Activity [3] | Compound | IC50 (HeLa) | also measured
8 | > 90% | 72% | 100% | C[C@@](O)(c1ccc(C(=O)N(C2CC2)[C@H]2CC[C@@H](CCC(N)=O)CC2)cc1)C(F)(F)F | > 10 µM | 
9 | > 90% | 73% | 75% | C[C@@](O)(c1ccc(C(=O)N(C2CC2)[C@H]2CC[C@H](CC#N)CC2)cc1)C(F)(F)F |  | 
10 | 70% | 5% | 74% | C[C@@](O)(c1ccc(C(=O)N(C2CC2)[C@H]2CC[C@@H](CC#N)CC2)cc1)C(F)(F)F |  | 
11 | > 90% | 86% | 4% | C[C@](O)(c1ccc(C(=O)N(C2CC2)C2CCN(CC3(C(N)=O)CC3)CC2)cc1)C(F)(F)F | > 10 µM | bioavailability [5]: 69%; remaining at 1.5 h [6]: > 90%; remaining at 1.5 h [7]: 69%; fraction unbound [8]: 0.48; fraction unbound [9]: 0.2; clearance [10]: 14.8 mL/min/kg
12 | 86% | 28% | 3% | C[C@](O)(c1ccc(C(=O)N(C2CC2)C2CCN(CC3(C#N)CC3)CC2)cc1)C(F)(F)F | > 10 µM | 
13 | > 90% | > 90% | 60% | C[C@](O)(c1ccc(C(=O)N(C2CC2)[C@H]2CC[C@H](CC3(C#N)CC3)CC2)cc1)C(F)(F)F | 4 µM | 
14 |  |  | 1% | C[C@](O)(c1ccc(C(=O)N(C2CCC(CC(N)=O)CC2)C2CC2)cc1)C(F)(F)F (mixture of isomers) |  | 
